An excerpt weighted towards active compounds, which were near 2.5% of everything screened.
MEKK2 mut-MEK5: signal of MEK5 binding to mutant human MEKK2 PB1 domain; percent response, % at 10 µM; bead flow cytometry, Alexa488-MEK5 binding to MEKK2 mutant; actives 0.35% (n = 290,000); in the data active = percent response above about 24%, passing the limit was not always enough
ABCG2 block: blocks JC-1 efflux by human ABCG2 transporter; Q9UNQ0; IgMXP3 cells, flow cytometry; inhibition, % at 6.6 µM; actives 0.1% (n = 190,000); AID 1325;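 active = inhibition above 80%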;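 also: 0% = DMSO and 100% = nicardipine control wells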
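Test system: IgMXP3 (ABCG2) plus far-red-tagged CCRF-Adr (ABCB1) cells. Reagent: JC-1 dye as substrate. Timing: 10 min exposure at 25 °C with rotation, no wash. Measured by: flow cytometric JC-1 green MFI at 530 nm. Read-out: percent efflux inhibition, scaled nicardipine 100% to DMSO 0%. Control set: nicardipine and DMSO wells.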
ABCB1 inh: inhibitors of human ABCB1 transporter, ABCG2 counter-screen | P08183 | CCRF-Adr cells, JC-1 efflux, flow cytometry | inhibition, % at 6.6 µM | actives 0.067% (n = 190,000) | AID 1326; in the data active = inhibition above about 40%;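 also: 0% = vehicle and 100% = reference inhibitor; higher value means more JC-1 retained so stronger ABCB1 efflux block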
Target sequence (P08183 whole entry, looked up): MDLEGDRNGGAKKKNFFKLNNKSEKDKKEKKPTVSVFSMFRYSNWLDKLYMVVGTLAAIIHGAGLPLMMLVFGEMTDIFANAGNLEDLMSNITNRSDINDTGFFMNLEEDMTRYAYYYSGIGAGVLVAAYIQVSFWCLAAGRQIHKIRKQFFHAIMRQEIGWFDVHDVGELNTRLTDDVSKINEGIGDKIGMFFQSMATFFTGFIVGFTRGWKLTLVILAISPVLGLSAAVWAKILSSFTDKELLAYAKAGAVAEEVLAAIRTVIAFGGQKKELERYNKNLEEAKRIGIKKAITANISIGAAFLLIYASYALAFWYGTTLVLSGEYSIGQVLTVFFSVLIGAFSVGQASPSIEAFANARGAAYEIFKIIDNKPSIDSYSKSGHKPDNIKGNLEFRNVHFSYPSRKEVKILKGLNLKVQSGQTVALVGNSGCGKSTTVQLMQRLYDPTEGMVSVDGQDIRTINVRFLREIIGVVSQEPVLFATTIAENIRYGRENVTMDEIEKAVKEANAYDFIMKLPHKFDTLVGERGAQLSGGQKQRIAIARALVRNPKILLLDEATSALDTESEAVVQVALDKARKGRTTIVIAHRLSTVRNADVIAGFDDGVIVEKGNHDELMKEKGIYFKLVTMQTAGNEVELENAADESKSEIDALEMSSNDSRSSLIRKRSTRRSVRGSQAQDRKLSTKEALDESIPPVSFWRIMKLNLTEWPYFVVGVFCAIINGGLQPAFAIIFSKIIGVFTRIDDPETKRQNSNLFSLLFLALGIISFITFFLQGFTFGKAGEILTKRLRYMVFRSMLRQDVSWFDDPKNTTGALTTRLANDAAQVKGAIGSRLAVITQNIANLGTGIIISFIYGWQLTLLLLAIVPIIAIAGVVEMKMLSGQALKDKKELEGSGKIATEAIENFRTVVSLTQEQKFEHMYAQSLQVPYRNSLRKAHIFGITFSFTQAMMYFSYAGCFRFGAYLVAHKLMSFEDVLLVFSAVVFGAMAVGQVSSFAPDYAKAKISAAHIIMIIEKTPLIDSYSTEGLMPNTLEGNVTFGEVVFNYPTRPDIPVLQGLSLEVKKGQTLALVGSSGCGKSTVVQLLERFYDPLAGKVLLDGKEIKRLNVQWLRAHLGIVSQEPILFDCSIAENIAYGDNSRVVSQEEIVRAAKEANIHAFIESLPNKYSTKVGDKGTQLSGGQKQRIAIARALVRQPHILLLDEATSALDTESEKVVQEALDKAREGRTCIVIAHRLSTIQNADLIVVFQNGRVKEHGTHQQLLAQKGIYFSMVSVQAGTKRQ
MEKK2wt PB1 HTS: raises or lowers MEK5 binding to wildtype human MEKK2 PB1 domain | AID 1531 | bead flow cytometry, Alexa488-MEK5 binding to MEKK2 WT; actives lie on both sides | actives 1.1% (n = 290,000) | binding response (% of control), % at 10 µM | Q9Y2U5; in the data active = binding response below about 67% or above about 130%
MEKK3 PB1 HTS: MEKK3-MEK5 PB1 interaction, increase or decrease; AID 1529; bead-based flow cytometry, Alexa488-MEK5 binding to MEKK3; actives lie on both sides; 0 = blocked by unlabeled MEK5, 100 = vehicle; binding response (% of control), % at 10 µM; actives 1.4% (n = 290,000);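 active = binding response more than 3 SD above or below the average of its plate-row segment, actives on both sides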;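 also: Alexa488 bead fluorescence after subtracting the streptavidin-only scavenger bead signal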
Efflux pump mplx: inhibitors of Candida antifungal efflux pumps expressed in yeast; S. cerevisiae Candida pump triplex, Nile Red efflux; inhibition, % at 10 µM; actives 0.44% (n = 330,000); AID 485275;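 active = plate passing quality check with inhibition over a set limit, or well fluorescence over plate mean plus 4 SD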;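 also: Nile Red retained in pooled yeast measured as flow cytometry median fluorescence; 0% = buffer negative control and 100% = Enniatin B positive control; higher means more Nile Red kept so more efflux inhibition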
MEKK2wt confirm: raises or lowers MEK5 binding to wildtype human MEKK2, retest; actives 2.4% (n = 5,900); AID 1892; binding response (% of control), % at 10 µM; shares compounds with MEKK3 PB1 HTS; bead flow cytometry, Alexa488-MEK5 binding to MEKK2 WT; actives lie on both sides; in the data active = binding response below about 16% or above about 210%; inactive = in between
MEKK2mut-MEK5: signal of MEK5 binding to mutant human MEKK2, retest | shares compounds with MEKK3 PB1 HTS | bead flow cytometry, Alexa488-MEK5 binding to MEKK2 mutant | percent response, % at 10 µM | actives 2% (n = 5,900) | AID 1893; in the data active = percent response mostly above about 71%, no sharp cut-off; inactive = mostly below about 38%;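 also: higher means compound restores mutant binding toward wildtype level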
MEKK3 confirm: confirmation of inhibitors of MEK5 binding to human MEKK3; shares compounds with MEKK3 PB1 HTS; bead flow cytometry, Alexa488-MEK5 binding to MEKK3; active compounds read low; binding response (% of control), % at 10 µM; actives 1.8% (n = 5,900); AID 1894;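 active = binding response below 72% of control, or above a set upper limit, though filed actives all read lower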;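 also: 100% = DMSO only wells and 0% = binding blocked by excess unlabeled MEK5; lower values mean stronger disruption of MEK5 binding to MEKK3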
An asterisk follows results filed as active; x = no result given; [ ] = dose if it differs, or a comment.

SMILES	MEKK2 mut-MEK5	ABCG2 block	ABCB1 inh	MEKK2wt PB1 HTS	MEKK3 PB1 HTS	Efflux pump mplx	MEKK2wt confirm	MEKK2mut-MEK5	MEKK3 confirm
Cc1ccc(S(=O)(=O)N2CCCN(S(=O)(=O)c3ccc(C)cc3)CC2)cc1	-20.0	4.9	2.3	48.0	36.0*[inhibitor]	-0.4	102.0	2.0	101.0
Cc1ccc(-c2nnn(CC(=O)NC3CCN(Cc4ccccc4)CC3)n2)cc1	1.0	-1.0	-0.1	111.0	71.0*[inhibitor]	-0.1	110.0	0.0	105.0
CNc1nc(-c2c[nH]c3ccccc23)cs1	2.0	-0.6	1.0	-4.0*[inhibitor]	94.0	0.0	-5.0*[inhibitor]	-5.0	91.0
Cc1ccccc1NC(=O)CSCCN1C(=O)c2ccccc2C1=O	-1.0	12.7	1.9	97.0	74.0*[inhibitor]	0.1	98.0	0.0	99.0
COc1ccc(NC(=O)c2cn(CCC#N)nc2-c2cccs2)cc1	1.0	11.1	-0.1	108.0	140.0*	-0.1	104.0	4.0	104.0
CC(=O)N1CCc2cc(S(=O)(=O)NCCC(=O)N3CCc4ccccc4C3)ccc21	2.0	5.8	0.9	102.0	100.0	-0.1	x	x	x
CCN(CC)CCCN=Cc1c(O)n(-c2ccccc2C)c(=O)c2ccccc12	4.0	x	x	106.0	104.0	-0.1	x	x	x
CCC1=Nc2cc(C(=O)NCCCOC)ccc2Sc2ccccc21	6.0	6.9	-0.4	127.0	125.0*	-0.2	98.0	0.0	105.0
CN1CCc2c(sc3c2C(=O)NC(c2cn(Cc4ccccc4)c4ccccc24)N3)C1 (centres undefined)	66.0*	1.8	1.7	182.0*	92.0	0.3	240.0*	107.0*	109.0
COc1cc(C(=O)NCc2ccc(-c3nc4ccccc4s3)cc2)cc(OC)c1OC	0.0	11.6	3.2	107.0	136.0*	-0.2	105.0	2.0	99.0
O=c1[nH]c(SCC2CCCCO2)nc2ccccc12 (centres undefined)	-4.0	-0.2	-0.1	93.0	73.0*[inhibitor]	-0.1	103.0	10.0	105.0
NCCNc1ccc(C(=O)N2c3ccccc3Sc3ccccc32)cc1[N+](=O)[O-]	37.0*	x	x	182.0*	114.0	0.0	167.0	48.0	111.0
CCCCN(C(=O)c1cccc2c(=O)c(C)c(-c3ccccc3)oc12)c1ccccc1	-7.0	0.5	3.4	86.0	89.0	x	x	x	x
COc1ccc(/C=C2\N=C3CCCCCN3C2=O)cc1OC	1.0	7.0	0.9	103.0	101.0	0.1	x	x	x
CCCn1c(O)c(/C=C2\C=NN=C2c2ccccc2)sc1=S	-2.0	1.1	-0.1	88.0	99.0	0.0	x	x	x
COC(=O)N/N=C/c1cc(C)n(-c2ccccc2)c1C	-4.0	12.4	1.2	1.0*[inhibitor]	1.0*[inhibitor]	0.1	101.0	0.0	100.0
CC(C)S(=O)(=O)c1nsc2nc(=O)c(/C=C3\C=Nc4ccccc43)c(N)n12	1.0	-3.7	-1.2	110.0	129.0*	-0.1	94.0	-1.0	97.0
O=C(NCCOc1nc(N2CCCCC2)nc(N2CCCCC2)n1)Nc1ccccc1	5.0	9.7	3.9	106.0	106.0	0.1	x	x	x
Cc1n[nH]c(=O)nc1N/N=C/c1ccc(O)c([N+](=O)[O-])c1	1.0	52.3	1.4	107.0	129.0*	0.0	99.0	0.0	102.0
CCn1ncc(CN2CCC(C(=O)Nc3cccc(-c4cccc(F)c4)c3)CC2)c1C	11.0	x	x	135.0	103.0	0.2	x	x	x
Nc1nnc(SCC(=O)NC23CC4CC(CC(C4)C2)C3)s1	-18.0	0.1	0.0	39.0*[inhibitor]	41.0*[inhibitor]	0.1	110.0	5.0	103.0
c1ccc(C2c3c(ccc4ccccc34)Oc3ncn4nc(-c5ccco5)nc4c32)cc1 (centres undefined)	-1.0	2.6	0.7	95.0	104.0	-0.1	x	x	x
Cc1ccccc1OCCNc1cc(N2CC(C)NC(C)C2)ccc1[N+](=O)[O-] (centres undefined)	47.0	13.7	7.5	198.0*	120.0	-0.1	137.0	31.0	100.0
CC1=NN(C(=O)Cn2nc([N+](=O)[O-])c(Br)c2C)C(O)(C(F)(F)F)C1 (centres undefined)	0.0	17.9	1.5	96.0	116.0	-0.1	x	x	x
C=CC[n+]1ccc(/C=C2\C=Cc3cc(C)ccc3N2CC)c2ccccc21	17.0	-5.3	-0.2	131.0	101.0	x	x	x	x
SMILES	MEKK2 mut-MEK5	ABCG2 block	ABCB1 inh	MEKK2wt PB1 HTS	MEKK3 PB1 HTS	Efflux pump mplx	MEKK2wt confirm	MEKK2mut-MEK5	MEKK3 confirm
O=C1/C(=C/c2cccnc2)SC(=S)N1N1CCOCC1	-1.0	x	x	101.0	99.0	-0.2	x	x	x
O=C(Nc1cc([N+](=O)[O-])ccc1Cl)C1CC1	-2.0	20.8	3.0	94.0	96.0	-0.1	x	x	x
CCOC(=O)Cn1cc(C(=O)C2CC2)c2ccccc21	-16.0	5.5	0.1	2.0*[inhibitor]	2.0*[inhibitor]	0.0	106.0	2.0	101.0
C=CCn1c(=S)sc2c(=O)[nH]cnc21	26.0	x	x	128.0	133.0*	0.2	103.0	8.0	107.0
C[C@H](NS(=O)(=O)c1ccc(Cl)c(Cl)c1)C(=O)OCc1cc(=O)n2cc(Br)ccc2n1	1.0	0.0	1.3	102.0	131.0*	-2.5	98.0	4.0	104.0
CC(Cl)C(=O)Nc1cc(C(F)(F)F)ccc1N1CCOCC1 (centres undefined)	-7.0	3.5	1.1	97.0	103.0	0.0	x	x	x
CC(=O)c1cccc(NC(=O)C(C)OC(=O)CCC2CCCCC2)c1 (centres undefined)	x	x	x	x	x	-0.1	x	x	x
CC(=O)c1ccc(N2Cc3ccccc3/C2=N\C(=O)Nc2ccc(Cl)cc2)cc1	-1.0	-5.4	-0.6	96.0	98.0	0.4	x	x	x
O=C(O)C1Cc2[nH]cnc2C(c2ccccc2O)N1 (centres undefined)	-1.0	0.5	-0.1	92.0	60.0*[inhibitor]	0.8	96.0	-2.0	96.0
O=C(O)c1cc(O)ccc1NC(=O)c1cccc2ccccc12	26.0	x	x	122.0	132.0*	0.0	100.0	-3.0	103.0
Cc1ccccc1Cc1c(C)nc2nc(SCC(=O)NCc3ccco3)nn2c1C	4.0	0.6	0.8	118.0	116.0	-0.1	x	x	x
Cc1ccccc1-n1c(C)nc2ccccc21	0.0	-1.0	-0.2	107.0	108.0	0.1	x	x	x
CC(=O)Nc1nnc(SCC(=O)N2CCN(Cc3ccccc3)CC2)s1	3.0	-0.1	-0.1	105.0	75.0*[inhibitor]	-0.1	103.0	-1.0	103.0

Screening data (PubChem)
